Bioassay records from PubChem BioAssay.
Hits are enriched below; roughly 2.3% of the tested compounds scored in any of these assays.
TRPC4 act: opens the mouse TRPC4 cation channel; AID 2237; 310,000 tested, 0.49% active; HEK293 TRPC4beta/mu-opioid, Fluo4 calcium fluorescence; active compounds read high; B-score at 10 µM;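 active = B-score above 5 SD of library B-scores, and initial fluorescence ratio not above library mean plus 5 SD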;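 note: positive B-score marks a calcium rise read as TRPC4 activation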
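Material: TRPC4beta and mu-opioid receptor HEK293 stable cells | Incubation: 45 min room-temperature Fluo4 loading, 110 s read | Detection: Kinetic Fluo4 calcium fluorescence | Measure: Integrated baseline-normalised fluorescence ratio, converted to per-well B score | Benchmarks: Low control buffer alone, high control maximal DAMGO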
TRPC6 act: mouse TRPC6 channel activation; Q61143; HEK293-TRPC6 membrane potential dye fluorescence; active compounds read high; B-score at 10 µM; 310,000 tested, 0.13% active; AID 2550;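 active = B-score of the integrated fluorescence ratio above library mean plus 3 SD, and starting fluorescence ratio within library mean plus 5 SD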;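 note: higher score means more depolarization so channel activation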
Target sequence (Q61143 whole entry, looked up): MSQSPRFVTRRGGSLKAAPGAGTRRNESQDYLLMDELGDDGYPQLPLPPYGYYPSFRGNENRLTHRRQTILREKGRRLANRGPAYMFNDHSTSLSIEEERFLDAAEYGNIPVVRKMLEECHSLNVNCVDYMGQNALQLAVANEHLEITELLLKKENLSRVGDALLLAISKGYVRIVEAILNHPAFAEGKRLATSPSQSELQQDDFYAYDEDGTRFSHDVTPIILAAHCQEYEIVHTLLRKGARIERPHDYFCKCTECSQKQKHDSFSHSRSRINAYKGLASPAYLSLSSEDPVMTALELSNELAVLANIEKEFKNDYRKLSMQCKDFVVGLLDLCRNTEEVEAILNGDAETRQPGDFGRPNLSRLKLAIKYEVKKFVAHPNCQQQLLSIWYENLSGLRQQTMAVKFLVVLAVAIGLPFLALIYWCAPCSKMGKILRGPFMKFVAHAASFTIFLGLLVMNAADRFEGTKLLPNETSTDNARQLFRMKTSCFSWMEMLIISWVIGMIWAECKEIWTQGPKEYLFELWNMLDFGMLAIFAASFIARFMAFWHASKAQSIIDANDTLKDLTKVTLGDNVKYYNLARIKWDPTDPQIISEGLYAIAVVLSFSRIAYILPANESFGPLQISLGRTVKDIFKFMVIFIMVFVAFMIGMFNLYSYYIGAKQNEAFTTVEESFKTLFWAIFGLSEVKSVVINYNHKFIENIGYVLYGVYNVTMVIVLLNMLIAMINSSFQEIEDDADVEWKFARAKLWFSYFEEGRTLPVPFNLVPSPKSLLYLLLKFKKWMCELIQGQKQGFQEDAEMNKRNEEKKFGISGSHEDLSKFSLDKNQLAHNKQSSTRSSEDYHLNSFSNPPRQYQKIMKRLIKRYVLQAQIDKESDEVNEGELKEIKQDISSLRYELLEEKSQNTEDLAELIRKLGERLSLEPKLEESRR
TRPC4 block: TRPC4 (mouse) channel inhibition | B-score at 10 µM | Q9QUQ5 | 300,000 tested, 0.39% active | AID 2247 | HEK293 TRPC4beta/mu-opioid, DAMGO-evoked Fluo4 calcium flux; active compounds read low;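 active = B-score over 3 SD under the library average, no early fluorescence shift, positive overall ratio signal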
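Assay system – HEK293 line stably carrying TRPC4beta and mu-opioid receptor · Doses – single dose · Detection – Fluo4 calcium-dye fluorescence, kinetic read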
TRPC4 PAM: allosterically enhances the mouse TRPC4 cation channel | AID 2227 | HEK293 TRPC4beta/mu-opioid, DAMGO EC20, Fluo-4 Ca2+ flux; active compounds read high | Q9QUQ5 | 310,000 tested, 0.42% active | B-score at 10 µM;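 active = B-score of calcium response area above 5 SD of library B-scores, with initial fluorescence ratio within 5 SD of library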;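 note: B-score of integrated fluorescence ratio over time as area under calcium response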
TRPC6 inh: blocks the mouse TRPC6 cation channel; Q61143; HEK293-TRPC6, membrane potential dye, ACh-evoked depolarization; active compounds read low; 310,000 tested, 1.1% active; B-score at 10 µM; AID 2553;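 active = B-score under library mean minus 3 SD, initial fluorescence not abnormally high, positive integrated signal ratio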;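 note: B-score derived from integrated fluorescence ratio over the kinetic read; more negative B-score means stronger inhibition of depolarization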
TRPC4 sel inh 2: mouse TRPC4 off-target activity of TRPC6 inhibitors, second screen. shares compounds with TRPC6 inh. HEK293 TRPC4/MOR, membrane potential dye fluorescence; channel activated by saturating DAMGO dose. inhibition, % at 10 µM. 920 tested, 42% active;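 active = compounds whose fluorescence signal differed from control wells by over 3 SD, either direction, in both duplicate plates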
TRPC4 spec: mouse TRPC4 off-target activity of TRPC6 inhibitors. shares compounds with TRPC6 inh. HEK293 TRPC4/mu-opioid, membrane potential fluorescence. activity change, negative = inhibition, % at 10 µM. 920 tested, 61% active. AID 2777;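 active = rise or fall in signal beyond 3 SD of buffer-only wells in both replicate plates, either sign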;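 note: integrated kinetic ratio of fluorescence range over baseline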
HEK293 MPD ctr 2-1: second check of TRPC6 inhibitor effects in parental HEK293 cells | 920 tested, 31% active | parental HEK293 membrane potential dye fluorescence; maximal acetylcholine challenge after compound addition | shares compounds with TRPC6 inh | signal change vs control, % at 10 µM | AID 2779;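 active = membrane potential signal moving either way by over 3 SD of the maximum-effect control, in both duplicate plates, meaning non-specific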
HEK293 MPD ctr-1: counter-screen for TRPC6 inhibitors: effect in parental HEK293 cells | membrane potential signal change, % at 10 µM | shares compounds with TRPC6 inh | 920 tested, 60% active | parental HEK293 membrane potential dye fluorescence;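 active = membrane potential signal shifting up or down by more than 3 SD of buffer-only wells, on both duplicate plates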
HEK293 MPD ctr-2: parental HEK293 nonspecific activity of TRPC6 modulators. shares compounds with TRPC6 inh. membrane potential dye fluorescence. membrane potential signal change, % at 10 µM. 2,400 tested, 51% active. AID 488924;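 active = membrane potential signal moves up or down beyond 5 SD from buffer-only wells, on both duplicate plates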
HEK293 MPD ctr 2-2: second check of TRPC6 modulator effects in parental HEK293 cells; shares compounds with TRPC6 inh; membrane potential dye fluorescence; after compound, maximal acetylcholine stimulation; inhibition, % at 10 µM; 2,400 tested, 14% active; AID 488926;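 active = membrane potential signal drops by more than 5 SD from the mean control signal, in both duplicate plates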;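 note: plate controls were acetylcholine ECmax control wells for no effect and buffer only wells for full effect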
TRPC4/MOR mod: mouse TRPC4 off-target activity of TRPC6 modulators. shares compounds with TRPC6 inh. HEK293 TRPC4/mu-opioid, membrane potential fluorescence. percent change from control (negative = decrease, positive = increase), % at 10 µM. 2,400 tested, 69% active. AID 488927;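 active = membrane potential signal moved up or down beyond 5 SD of buffer control wells, in both duplicate plates, actives on both sides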;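 note: plate controls were assay buffer wells for no effect and DAMGO maximal-effect wells for full effect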
TRPC4 ctr inh 2: second selectivity test of TRPC6 modulators against mouse TRPC4; shares compounds with TRPC6 inh; HEK293 TRPC4/mu-opioid, membrane potential dye fluorescence; stimulated with maximal-effect DAMGO; inhibition, % at 10 µM; 2,400 tested, 55% active; AID 488928;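 active = drop in membrane potential signal beyond 5 SD of the control wells in both duplicate plates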;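 note: TRPC4 counter screen for TRPC6 hits run under conditions tuned for TRPC6 not TRPC4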
TRPC6 block conf: mouse TRPC6 inhibitor confirmation. HEK293-TRPC6, membrane potential dye, ACh-evoked depolarization. inhibition, % at 10 µM. shares compounds with TRPC6 inh. AID 488960. 3,300 tested, 43% active;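 active = fluorescence ratio falls more than 5 SD below the full-stimulation control mean, in both duplicate runs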;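 note: integrated fluorescence ratio of peak minus minimum over baseline after agonist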
TRPC6 act confirm: confirmation of mouse TRPC6 activators. 2,800 tested, 11% active. HEK293-TRPC6 membrane potential dye fluorescence, FDSS. activation, % at 10 µM. shares compounds with TRPC6 inh;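 active = ratio signal rise beyond 5 SD above unstimulated control wells' mean, seen in both duplicate runs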;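 note: plate controls were buffer EC0 wells for no effect and acetylcholine ECmax response for full effect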
Numbers without * were called inactive; i = inactive; . = not tested or not shown.

SMILES	TRPC4 act	TRPC6 act	TRPC4 block	TRPC4 PAM	TRPC6 inh	HEK293 MPD ctr-2	HEK293 MPD ctr 2-2	TRPC4/MOR mod	TRPC4 ctr inh 2	TRPC6 block conf	others
N#CCCN(C(=O)COC(=O)Cc1ccc(Br)cc1)c1ccccc1	i	i	i	i	i	.	.	.	.	.
CCOC(=O)C1CCN(CC(O)COc2ccc(C(C)(C)CC)cc2)CC1 (stereo unspecified)	i	i	i	i	i	.	.	.	.	.
Cc1ccc2[nH]c3c(=O)n(CC(=O)N4CC(C)CC(C)C4)ncc3c2c1 (stereo unspecified)	i	i	i	i	i	.	.	.	.	.
CCc1cccc(OCCCCNCCCOC)c1	i	i	i	i	i	.	.	.	.	.
COc1ccc(C2C(C(C)=O)=C(O)C(=O)N2c2ccc(O)cc2)cc1 (stereo unspecified)	i	i	i	i	i	.	.	.	.	.
CN1C(=O)/C(=C\c2ccc(N(C)C)cc2)OC1=S	i	19*	i	i	i	322%*	i	74%*	i	i	TRPC6 act confirm=123%*
C=CCc1ccccc1OCC(O)CN1CCN(c2ccc(OC)cc2)CC1 (stereo unspecified)	i	i	i	i	-5.3*	i	i	i	54%*	60%*	TRPC6 act confirm=i
O=C(Nc1ccc(S(=O)(=O)N2CCOCC2)cc1)C1CCN(S(=O)(=O)c2ccccc2)CC1	i	i	i	i	i	.	.	.	.	.
COc1ccc(-n2nc(C(N)=O)nc2-c2ccccc2)cc1	i	i	i	i	-5.8*	i	i	i	i	48%*
COCCC(=O)N1CCCC(CCC(=O)NCc2ccc(F)c(F)c2)C1 (stereo unspecified)	i	i	i	i	i	.	.	.	.	.
Cc1cc(Cl)ccc1C(=O)C1CCCN(C(=O)c2cc(C(C)C)no2)C1 (stereo unspecified)	i	i	i	i	-6.2*	98%*	i	20%*	i	48%*
COc1ccc(NC(=O)CCCNC(=O)c2ccc(Cl)cc2)cc1OC	i	i	i	i	i	.	.	.	.	.
CCOC(=O)c1c(N)n(C2CC(C)(C)NC(C)(C)C2)c2nc3ccccc3nc12	i	i	i	i	-5.4*	-294%*	i	-55%*	43%*	i	TRPC6 act confirm=i
Cc1cn2c(=O)c(C(=O)N3CCN(c4ccccc4Cl)CC3)cnc2s1	i	i	i	i	i	.	.	.	.	.
